The term IC50 denotes the point on the concentration scale where inhibition reaches its midpoint.

The record followed here is ChEMBL document CHEMBL1909581, “Growth inhibition of human lung cancer cells via down-regulation of epidermal growth factor receptor signaling by yuanhuadine, a daphnane diterpene from Daphne genkwa” (J Nat Prod, 2011).

Holding throughout (format): functional, cell-based
The test system of experiment [1] is NCI-H1993. Kind of experiment: Antiproliferative activity against human NCI-H1993 cells after 3 days by SRB assay. The settings on record: NCI-H1993, 72 h. On the technique in general: Sulforhodamine B stains cellular protein and so reports cell mass.
Experiment [2] relates to A549. Kind of experiment: Antiproliferative activity against human A549 cells after 3 days by SRB assay. The settings on record: A549, 72 h. The procedure, abridged: (§1)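 Cells seeded at 5 × 10^4 cells/mL and exposed to a range of concentrations for 3 days. Fixed with 10% TCA, then SRB stain read. Growth expressed as % of solvent-treated control. IC50 obtained by nonlinear regression of percent survival versus concentration.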

Experiment [3] is described as follows: Antiproliferative activity against human H1299 cells after 3 days by SRB assay. The settings on record: NCI-H1299, 72 h. The procedure, abridged: as §1
The test system of experiment [4] is NCI-H292. Kind of experiment: Antiproliferative activity against human NCI-H292 cells after 3 days by SRB assay. The settings on record: NCI-H292, 72 h.
Experiment [5] concerns SK-MES-1. Kind of experiment: Antiproliferative activity against human SK-MES cells after 3 days by SRB assay. The settings on record: SK-MES-1, 72 h. The procedure, abridged: as §1
Experiment [6] relates to NCI-H358. Kind of experiment: Antiproliferative activity against human NCI-H358 cells after 3 days by SRB assay. The settings on record: NCI-H358, 72 h. The gist of the method: as §1

`Cc1c2ccncc2c(C)c2c1[nH]c1ccccc12` [ELLIPTECINE]: the IC50 in experiment [1] is 200 nM; in experiment [2], 1100 nM; in experiment [3], 600 nM; in experiment [4], 1000 nM; in experiment [5] it was 200 nM; in experiment [6], 800 nM.
